# Assay outcomes (PubChem BioAssay)
# MEKK2 WT-MEK5 = raises or lowers MEK5 binding to wildtype human MEKK2 PB1 domain | Q9Y2U5 | bead flow cytometry, Alexa488-MEK5 binding to MEKK2 WT; actives lie on both sides | binding response (% of control), % at 10 µM | 1.1% of 290,000 active | AID 1531; in the data active = binding response below about 67% or above about 130%
# ABCG2 block = inhibitors of human ABCG2 transporter, ABCB1 counter-screen; Q9UNQ0; IgMXP3 cells, JC-1 efflux, flow cytometry; inhibition, % at 6.6 µM; 0.1% of 190,000 active; AID 1325;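 active = inhibition above 80%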;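 also: 0% = DMSO and 100% = nicardipine control wells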
#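 material = IgMXP3 (ABCG2) plus far-red-tagged CCRF-Adr (ABCB1) cells | amount = 3 million cells/mL, equal mix of both lines | also added = JC-1 transporter substrate | dosing = one concentration, 6.6 µM final | schedule = 10 min at 25 °C | measured by = flow cytometric JC-1 green MFI at 530 nm | read-out basis = percent efflux inhibition, scaled nicardipine 100% to DMSO 0%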
# MEKK3 PB1 HTS = modulators (inhibitors or enhancers) of MEK5 binding to human MEKK3 PB1 domain; bead-based flow cytometry, Alexa488-MEK5 binding to MEKK3; actives lie on both sides; 0 = blocked by unlabeled MEK5, 100 = vehicle; binding response (% of control), % at 10 µM; 1.4% of 290,000 active;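 active = binding response more than 3 SD above or below the average of its plate-row segment, actives on both sides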;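 also: Alexa488 bead fluorescence after subtracting the streptavidin-only scavenger bead signal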
# Target sequence (Q99759 whole entry, looked up, the tested form may be a part): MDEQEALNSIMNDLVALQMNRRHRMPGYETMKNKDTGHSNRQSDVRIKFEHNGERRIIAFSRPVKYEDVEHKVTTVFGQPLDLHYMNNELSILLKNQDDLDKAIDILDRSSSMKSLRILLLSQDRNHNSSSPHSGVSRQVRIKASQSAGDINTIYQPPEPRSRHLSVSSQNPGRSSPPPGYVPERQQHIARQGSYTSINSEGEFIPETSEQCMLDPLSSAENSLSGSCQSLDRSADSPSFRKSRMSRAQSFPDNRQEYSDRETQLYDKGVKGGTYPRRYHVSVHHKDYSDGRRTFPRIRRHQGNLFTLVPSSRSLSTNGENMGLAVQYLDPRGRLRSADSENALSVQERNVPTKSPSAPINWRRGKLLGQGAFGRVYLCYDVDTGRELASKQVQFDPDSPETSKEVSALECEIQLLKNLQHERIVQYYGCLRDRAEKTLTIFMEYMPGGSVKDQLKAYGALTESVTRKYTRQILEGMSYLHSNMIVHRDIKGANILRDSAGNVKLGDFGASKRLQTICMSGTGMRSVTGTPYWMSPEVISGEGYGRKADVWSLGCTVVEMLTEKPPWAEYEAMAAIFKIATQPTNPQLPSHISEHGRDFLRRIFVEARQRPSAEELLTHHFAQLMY
# MEKK2 mut-MEK5 = signal of MEK5 binding to mutant human MEKK2 PB1 domain | percent response, % at 10 µM | 0.35% of 290,000 active | bead flow cytometry, Alexa488-MEK5 binding to MEKK2 mutant; in the data active = percent response above about 24%, passing the limit was not always enough
# ABCB1 block = blocks JC-1 efflux by human ABCB1 transporter. inhibition, % at 6.6 µM. P08183. CCRF-Adr cells, flow cytometry. 0.067% of 190,000 active; in the data active = inhibition above about 40%;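 also: 0% = vehicle and 100% = reference inhibitor; higher value means more JC-1 retained so stronger ABCB1 efflux block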
# MEKK2wt confirm = raises or lowers MEK5 binding to wildtype human MEKK2, retest; AID 1892; binding response (% of control), % at 10 µM; 2.4% of 5,900 active; shares compounds with MEKK3 PB1 HTS; bead flow cytometry, Alexa488-MEK5 binding to MEKK2 WT; actives lie on both sides; in the data active = binding response below about 16% or above about 210%; inactive = in between
# MEKK2mut confirm = signal of MEK5 binding to mutant human MEKK2, retest; percent response, % at 10 µM; AID 1893; shares compounds with MEKK3 PB1 HTS; bead flow cytometry, Alexa488-MEK5 binding to MEKK2 mutant; 2% of 5,900 active; in the data active = percent response mostly above about 71%, no sharp cut-off; inactive = mostly below about 38%;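 also: higher means compound restores mutant binding toward wildtype level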
# MEKK3 confirm = MEKK3-MEK5 PB1 inhibition, single concentration confirmation; shares compounds with MEKK3 PB1 HTS; bead flow cytometry, Alexa488-MEK5 binding to MEKK3; hits give low values; binding response (% of control), % at 10 µM; 1.8% of 5,900 active; AID 1894;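 active = binding response below 72% of control, or above a set upper limit, though filed actives all read lower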;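 also: 100% = DMSO only wells and 0% = binding blocked by excess unlabeled MEK5; lower values mean stronger disruption of MEK5 binding to MEKK3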
# An asterisk follows results filed as active; . = no result shown; [ ] = dose if it differs, or a comment. Hits are enriched below; roughly 2.3% of the tested compounds scored in any of these assays.
SMILES,MEKK2 WT-MEK5,ABCG2 block,MEKK3 PB1 HTS,MEKK2 mut-MEK5,ABCB1 block,MEKK2wt confirm,MEKK2mut confirm,MEKK3 confirm
CC(C)C(=O)N1N=C(c2ccc(NS(C)(=O)=O)cc2)CC1c1cccs1 (configuration not stated),101.0,1.3,101.0,1.0,-0.8,.,.,.
Cn1c(=O)cc(N2CCOCC2)[nH]c1=O,70.0*[inhibitor],-1.5,75.0,-20.0,-0.6,106.0,7.0,105.0
CCCn1c(SCC(=O)N2CCN(CC)CC2)nc2c1c(=O)n(C)c(=O)n2C,102.0,.,103.0,3.0,.,.,.,.
Cc1ccc(/C=N/NC(=O)CCCOc2ccc(Cl)cc2Cl)cc1,101.0,-0.6,137.0*,-1.0,-0.4,98.0,-6.0,98.0
Nc1nc2c(F)cccc2s1,102.0,-2.6,133.0*,0.0,0.4,102.0,1.0,99.0
COc1ccccc1NC(=S)NCc1ccc2c(c1)cc(C)n2C,98.0,-1.1,99.0,-7.0,-0.5,.,.,.
O=C(O)C1Nc2ccc(C(F)(F)F)cc2C2OCCC12 (configuration not stated),94.0,.,78.0*[inhibitor],-4.0,.,98.0,0.0,102.0
O=C(Cn1ccc2cc(S(=O)(=O)N3CCCCC3)ccc21)NCc1ccccc1F,94.0,.,97.0,-2.0,.,.,.,.
Cc1cccc2nc(CSc3nc4ccc([N+](=O)[O-])cc4[nH]3)cn12,110.0,13.8,151.0*,0.0,1.4,103.0,8.0,103.0
CC(C)c1ccc(N2C(=O)CC(Sc3ncn[nH]3)C2=O)cc1 (configuration not stated),112.0,2.9,107.0,4.0,0.5,.,.,.
CC(=O)Nc1ccc(Nc2c3c4c(cccc4n(C)c2=O)C(=O)c2ccccc2-3)cc1,90.0,9.5,83.0,-5.0,10.2,.,.,.
O=C(COc1cc2oc(=O)c3c(c2cc1Cl)CCC3)Nc1ccc(CN2CCOCC2)cc1,99.0,.,100.0,-9.0,.,.,.,.
Cc1ccc(SCc2ccc(C(=O)NCc3ccncc3)cc2)cc1,85.0,0.6,82.0*[inhibitor],-6.0,0.2,101.0,-2.0,100.0
CC1(C)CC(=O)c2cnc(NC3CC3)nc2C1,113.0,1.8,129.0*,1.0,0.6,94.0,-6.0,100.0
COC(=O)c1cccc(-n2c(=O)n(Cc3ccccc3)c(=O)c3[nH]cnc32)c1C,103.0,.,106.0,5.0,.,.,.,.
CCC1=Nc2cc(C(=O)NCCCOC(C)C)ccc2Sc2ccccc21,127.0,21.4,128.0*,5.0,0.8,95.0,-1.0,99.0
O=C1c2ccccc2C(=O)N1/N=C/c1ccc(Oc2ccc([N+](=O)[O-])cn2)cc1,91.0,6.3,86.0,-8.0,-1.0,.,.,.
CCOC(=O)C1(CCOc2ccccc2)CCN(C(=O)CCSC)CC1,108.0,.,107.0,4.0,.,.,.,.
CNS(=O)(=O)c1cccc(C(=O)OCC(=O)/C=C2/N(C)c3ccccc3C2(C)C)c1,108.0,8.8,131.0*,1.0,0.5,106.0,-2.0,100.0
O=C(O)c1cc(N2C(=O)CCC2=O)ccc1Cl,103.0,.,105.0,8.0,.,.,.,.
CCCC12CN3CCN(CC(C3)/C1=N\NC(=O)c1ccccc1N)C2,114.0,1.1,154.0*,1.0,0.2,99.0,-5.0,101.0
NC(=O)NC(=O)Nc1ccccc1Cl,125.0,-0.9,130.0*,7.0,-2.1,101.0,-3.0,95.0
COc1ccc(CCNC(=O)COc2ccc([N+](=O)[O-])cc2)cc1,99.0,15.9,98.0,0.0,0.3,.,.,.
CC(Sc1nc(-c2ccccc2)cc(C(F)(F)F)n1)C(=O)N1CCC(C(N)=O)CC1 (configuration not stated),83.0,36.0,75.0*[inhibitor],-12.0,0.9,97.0,-5.0,100.0
COc1ccc(CCN2CC(C(=O)NC3CCOCC3)CCC2=O)cc1 (configuration not stated),93.0,.,96.0,0.0,.,.,.,.
SMILES,MEKK2 WT-MEK5,ABCG2 block,MEKK3 PB1 HTS,MEKK2 mut-MEK5,ABCB1 block,MEKK2wt confirm,MEKK2mut confirm,MEKK3 confirm
COC(=O)C(Cc1ccc(O)cc1)NC(=O)C(C)Oc1ccccc1 (configuration not stated),-5.0*[inhibitor],-0.3,0.0*[inhibitor],-39.0,-0.2,106.0,8.0,107.0
C=C1CCC[C@]2(C)C[C@H]3OC(=O)C(CN[C@@H](C)c4ccccc4)[C@H]3CC12 (some centres not stated),106.0,.,96.0,3.0,.,.,.,.
Cc1ccc(S(=O)(=O)Nc2cccc3ncccc23)cc1,100.0,.,95.0,-4.0,.,.,.,.
COCCNC(=O)Cn1c(=O)n(Cc2ccc(C(=O)NCCc3ccc(OC)c(OC)c3)cc2)c(=O)c2ccccc21,45.0*[inhibitor],0.7,37.0*[inhibitor],-18.0,-0.2,102.0,4.0,103.0
CCSC1=N/C(=C\c2ccccc2)C(=O)N1c1ccc(OC)cc1,70.0,10.9,74.0*[inhibitor],-13.0,-0.8,100.0,1.0,107.0
CCOC(=O)c1sc(NC(=O)c2cc3n(n2)C(C(F)(F)F)CC(c2ccccc2)N3)c(C(=O)OCC)c1C (configuration not stated),84.0,2.5,81.0*[inhibitor],-14.0,0.4,102.0,-3.0,99.0
COC(=O)N1C/C=C\C(c2ccc(OC)cc2)N(Cc2ccc(F)cc2)C(=O)C1 (configuration not stated),94.0,.,96.0,3.0,.,.,.,.
CC(C(=O)NCc1cccnc1)N1C(=O)c2ccccc2C1=O (configuration not stated),121.0,0.9,126.0*,10.0,0.2,95.0,-2.0,99.0
CCc1ccc(NC(=O)C2CCCN2S(=O)(=O)c2ccc3c(c2)n(C)c(=O)c(=O)n3C)cc1 (configuration not stated),80.0,.,68.0*[inhibitor],-12.0,.,103.0,6.0,104.0
CCc1nc(NCc2ccc3c(c2)OCO3)c2oc3ccccc3c2n1,96.0,0.6,99.0,3.0,0.4,.,.,.
Cc1ccc(CNC(=O)CCS(=O)(=O)Cc2ccc(C)cc2)cc1,102.0,.,101.0,5.0,.,.,.,.
COc1cc(CNC(C)c2ccccc2)cc(Br)c1OCc1ccc(F)cc1 (configuration not stated),223.0*,.,109.0,23.0,.,186.0,50.0,113.0
CCn1c(C)nc2cc(C(=O)NNC(=S)Nc3ccc(Cl)cc3)ccc21,19.0*[inhibitor],.,25.0*[inhibitor],-13.0,.,97.0,5.0,101.0
COc1ccc(NC(=O)C2C(=O)NC3(C)CC2c2ccccc2O3)cc1 (configuration not stated),96.0,7.4,88.0,-8.0,1.8,.,.,.
Cc1ccc(N(CC(=O)NCCSc2nc3ccccc3s2)S(=O)(=O)c2ccccc2)c(C)c1,105.0,5.9,150.0*,0.0,2.0,105.0,6.0,108.0
FC(F)(F)c1nnc2ccc(Sc3ccccn3)nn12,.,-0.2,1.0*[inhibitor],-28.0,0.7,95.0,-8.0,95.0
